# NPY2 pot ag: human NPY-Y2 potentiation or agonism, primary screen. cells expressing NPY-Y2, potentiator/agonist read-out. activation, % at 3.6 µM. 220,000 compounds, 0.45% hits. AID 1359; in the data active means activation above about 27%;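 further: cells stimulated with NPY near EC25 plus isoproterenol at EC100; 0% = vehicle plus submaximal agonist and 100% = vehicle plus saturating agonist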
# NPY-Y1 PAM-ag: potentiates or activates human NPY-Y1 receptor | NPY-Y1 expressing cells, potentiator/agonist activation | 220,000 compounds, 0.37% hits | activation, % at 3.6 µM | P25929; in the data active means activation above about 33%, passing the limit was not always enough;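 further: cells stimulated with NPY at EC10 then isoproterenol at EC100; 0% = low agonist plus stimulus and 100% = saturating agonist plus stimulus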
# Furin inh: blocks human furin protease activity. 220,000 compounds, 0.061% hits. purified furin, fluorogenic substrate cleavage. P09958. inhibition, % at 20 µM or 30 µM; in the data active means inhibition above about 25%
# NPY-Y1 antag: antagonists of human neuropeptide Y receptor Y1; 200,000 compounds, 1% hits; inhibition, % at 3.6 µM; AID 1040; HEK293-CNG Y1 cells, membrane potential fluorescence; NPY at EC95, then isoproterenol; P25929;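 active means inhibition above the campaign mean inhibition of all tested compounds plus 3 SD, cut at about 20% in these data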;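 further: 0% = DMSO wells given NPY plus isoproterenol and 100% = isoproterenol alone without NPY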
#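 Material: HEK293 cells co-expressing NPY Y1 receptor and cyclic-nucleotide gated channel. Timing: compound incubation 1 h at room temperature, readout 45 min post-stimulation. Signal: fluorescence, membrane potential probe.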
# KCC2 mod: KCC2 (human) Cl- transport modulation; Q9H2X9; KCC2 cells, thallium flux FluoZin-2 fluorescence; B-score of Tl+ flux slope (higher = more flux/activation; lower = inhibition) at 10 µM; 190,000 compounds, 2.2% hits;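 active means thallium flux slope and its plate-corrected score both differing from the plate sample mean at a set confidence after two filtering rounds, in either direction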;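 further: slope of fluorescence scaled to starting intensity during 10 to 20 s after thallium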
# NPY-Y2 antag: antagonists of human neuropeptide Y receptor Y2; NPY-Y2 expressing cells, antagonist mode; inhibition, % at 2.7 µM; 140,000 compounds, 0.99% hits; AID 793; in the data active means inhibition above about 17%;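 further: 0% = vehicle with agonist challenge and 100% = reference antagonist with challenge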
# NPY-Y2 pot conf: confirmation of human NPY-Y2 receptor potentiators or agonists | shares compounds with NPY2 pot ag | cell-based NPY-Y2 potentiator/agonist assay | activation, % at 3.6 µM | 450 compounds, 20% hits; in the data active means activation above about 33%
# NPY-Y1 potentiator: NPY-Y1 potentiation or agonism as NPY-Y2 counter-screen | shares compounds with NPY2 pot ag | Y1 HEK293-CNG cells, membrane potential fluorescence | activation, % at 3.6 µM | 450 compounds, 20% hits; in the data active means activation above about 45%;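 further: cells stimulated with submaximal NPY then isoproterenol with phosphodiesterase inhibitor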
# NPY-Y1 ag 2: activates human NPY-Y1, counter-screen for NPY-Y2 potentiators; HEK293 Y1-CNGC, membrane potential fluorescence, agonism; 450 compounds, 37% hits; activation, % at 3.6 µM; shares compounds with NPY2 pot ag;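 active means activation above the mean of DMSO-only control wells plus 3 SD, cut at about 18% in these data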;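 further: cells stimulated with 1 µM isoproterenol plus the PDE inhibitor Ro 20-1724; 0% = isoproterenol with DMSO and no NPY and 100% = 40 nM NPY; Y1 agonists lower the membrane potential dye signal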
# CNGC inhibitor: blocks CNG channel activity, counter-screen for NPY-Y2 potentiators. 450 compounds, 32% hits. shares compounds with NPY2 pot ag. inhibition, % at 3.6 µM. HEK293-CNG parental, isoproterenol cAMP, membrane potential fluorescence. AID 1703;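 active means inhibition above the control-well mean plus 3 SD of those wells, cut at about 22% in these data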;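 further: 0% = DMSO with isoproterenol and 100% = DMSO without isoproterenol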
# NPY-Y2 ag 2: counter-screen for NPY-Y2 potentiators: agonists of human NPY-Y2; 450 compounds, 56% hits; HEK293 Y2/CNGC cells, membrane potential fluorescence, agonist mode; shares compounds with NPY2 pot ag; activation, % at 3.6 µM; AID 1710;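 active means activation above the mean of solvent-only control wells plus 3 SD, cut at about 10% in these data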;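 further: cells stimulated by isoproterenol with no NPY added so direct agonism is tested; 0% = DMSO with isoproterenol alone and 100% = NPY at EC100 plus isoproterenol; agonism lowers probe fluorescence through less cAMP and CNG channel opening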
# Starred values were filed as active, the others as inactive; i = inactive; nt = no result shown. This is a sample that favours compounds with a hit; in the whole collection about 3.7% have one here.
SMILES,NPY2 pot ag,NPY-Y1 PAM-ag,Furin inh,NPY-Y1 antag,KCC2 mod,NPY-Y2 antag,NPY-Y2 pot conf,NPY-Y1 potentiator,NPY-Y1 ag 2,CNGC inhibitor,NPY-Y2 ag 2
O=P(OC1CCCCC1)(OC1CCCCC1)C(Nc1ccccc1)c1cccnc1 (stereo unspecified),44*,35,-13,nt,-1,nt,25,27,17*,28*,20*
Cn1cccc1CC(=O)N/N=C/C=C/c1ccco1,6,11,-15,-4,0.012,2,nt,nt,nt,nt,nt
Cc1c(CN(C)C)c2c(n1Cc1ccccc1)C(=O)c1ccc(Br)cc1-2,28*,26,-9,-3,nt,-1,25,28,35*,24*,29*
COc1ccc(-c2nc(C#N)c(NCCc3ccccc3)o2)cc1OC,-14,0,-31,6,nt,9,nt,nt,nt,nt,nt
C=CCN(CC(=O)O)S(=O)(=O)c1ccccc1C(F)(F)F,5,17,-30,11,0.82,nt,nt,nt,nt,nt,nt
N/C(=N\S(=O)(=O)c1ccc(Cl)s1)c1ccccc1,-4,1,-32,-1,0.26,-2,nt,nt,nt,nt,nt
Cc1ccc(S(=O)(=O)N(CC(=O)NCc2ccco2)Cc2ccccc2F)cc1,-2,0,-27,2,-0.98,-1,nt,nt,nt,nt,nt
CC(C)CSC1=NSC2=NC(=O)/C(=C\c3coc4ccccc4c3=O)C(=N)N12,6,17,-15,1,i,nt,nt,nt,nt,nt,nt
NC(=O)C(=O)N/N=C/c1cccc(C(F)(F)F)c1,-5,1,-17,0,0.19,nt,nt,nt,nt,nt,nt
O=C(CCN1C(=O)COc2ccccc21)NCc1cccs1,-3,2,-23,2,nt,-1,nt,nt,nt,nt,nt
Cc1ccc(S(=O)(=O)N2CCN(C(C(=O)Nc3ccc(F)cc3)c3ccccc3)CC2)cc1 (stereo unspecified),7,30,-8,-3,-1,-2,nt,nt,nt,nt,nt
Clc1ccc(OCc2nnc(SCc3nc4ccccc4[nH]3)n2Cc2ccco2)cc1,40*,41,-12,-8,nt,1,6,-1,-5,10,14*
CCOC(=O)C(=CNc1ccc(NC2=NCC(C)S2)cc1)C(=O)OCC (stereo unspecified),47*,25,2,-2,-2.5,2,11,29,15,-1,10
O=C(NC1CCCCC1)C(c1ccco1)N(Cc1ccco1)C(=O)c1ccco1 (stereo unspecified),-18,9,-23,13,-0.13,9,nt,nt,nt,nt,nt
CCc1ccc(C(=O)NN(C(=O)c2ccc(CC)cc2)C(C)(C)C)cc1,35*,37,-4,-6,-1.4,3,44*,61*,58*,47*,34*
O=C(NCc1ccccc1Cl)c1cc([N+](=O)[O-])ccc1Cl,3,2,-23,3,-1.1,nt,nt,nt,nt,nt,nt
O=S(=O)(N/N=C/c1cccnc1)c1ccc(Cl)c(Cl)c1,-9,-18,-28,nt,0.05,nt,nt,nt,nt,nt,nt
Cc1cccc(-c2nc3c(c(=O)c4ccccc4n3C)c(=O)n2-c2ccccc2)c1,-23,-22,-10,nt,-0.48,nt,nt,nt,nt,nt,nt
O=Nc1c(O)n(Cc2c(Cl)cccc2Cl)c2ccccc12,34*,24,-9,-4,0.57,6,8,2,14,-16,5
CN(C)C(CN=C1NS(=O)(=O)c2ccccc21)c1ccco1 (stereo unspecified),51*,16,-25,-5,-0.4,nt,0,6,-3,-1,-3
CC1CC(C)CN(CCCCOc2ccc([N+](=O)[O-])cc2)C1 (stereo unspecified),-2,-10,-23,4,-0.41,3,nt,nt,nt,nt,nt
Cc1ccc(Cl)cc1NC(=O)c1cc2ccccc2cc1O,45*,37,-14,nt,-1.2,nt,8,15,-5,20,19*
COc1ccc(CCNc2ccc(N3C(=O)CC(C)C3=O)cc2[N+](=O)[O-])cc1OC (stereo unspecified),37*,-6,-20,7,0.041,nt,0,-36,-37,-17,-1
Cc1ccc2[nH]c(=O)c(CNC(C)C)cc2c1,99*,29,-20,-1,0.95,0,1,4,-6,2,8
O=C(CCl)N=c1sccn1Cc1cccc2ccccc12,27*,8,-7,-2,0.5,nt,-4,-8,-11,14,3
SMILES,NPY2 pot ag,NPY-Y1 PAM-ag,Furin inh,NPY-Y1 antag,KCC2 mod,NPY-Y2 antag,NPY-Y2 pot conf,NPY-Y1 potentiator,NPY-Y1 ag 2,CNGC inhibitor,NPY-Y2 ag 2
O=[N+]([O-])c1ccccc1-c1cc(-c2cc(Cl)ccc2O)n[nH]1,31*,36,-14,-9,0.035,-8,50*,59*,52*,54*,60*
Oc1ccc(O)c(Cc2nc3ccccc3s2)c1,29*,27,-18,-2,-3.6,nt,6,12,8,11,5
CSc1ncccc1C(=O)Nc1ccc2nc(C)sc2c1,105*,20,-25,nt,nt,nt,-5,0,-2,1,-5
COc1ccc(CNC(=O)c2c(O)c3cccc4c3n(c2=O)CCC4)cc1,11,-19,-14,-7,0.77,1,nt,nt,nt,nt,nt
O=C(CS(=O)(=O)c1ccccc1)N1CCc2ccccc21,34*,28,-32,1,-0.58,nt,-5,-4,-4,1,3
Cc1cccc2c(N)c3c(nc12)CCCC3 (tested in a mixture with another compound),49*,33,-15,5,nt,nt,52*,64*,-1,10,48*
CC(C)(C)NC(=O)CN1CCN(C(=O)CCl)CC1,-10,9,-34,10,0.29,nt,nt,nt,nt,nt,nt
CC(=O)OCC1O[C@@H](O[C@@H]2C[C@H]3C(C)(C)[C@H](OC(C)=O)CC[C@]3(C)[C@H]3CC[C@]45C[C@]4(CC[C@H]5[C@@H](C)C[C@@H](O)[C@H](O)C(C)(C)O)[C@@]32C)[C@H](O)[C@@H](O)[C@@H]1O (stereo partly specified),35*,31,-3,-10,1.4,0,32,31,39*,26*,35*
CCc1ccc(/C(C)=N\Nc2ccc([N+](=O)[O-])cc2)cc1,39*,37,-30,-6,-0.13,-4,20,27,24*,30*,30*

# Screening data (PubChem)
